Screens from PubChem.
Sampled rows, rich in hits. Any-hit rate of the full collection: about 1.7%.
LMPTP inh – LMPTP phosphatase inhibitors, primary screen, biochemical, fluorescence intensity, uHTS; Low molecular weight phosphotyrosine protein phosphatase (Homo sapiens), P24666; AID 651560, 2012; inhibition, % at 20 µM; 0.22% of 360,000 active; recombinant LMPTP-A, OMFP fluorogenic substrate;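 active means compounds that cut the enzyme signal by at least half of the control window in the single-dose screen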
Target sequence (P24666 whole entry, looked up): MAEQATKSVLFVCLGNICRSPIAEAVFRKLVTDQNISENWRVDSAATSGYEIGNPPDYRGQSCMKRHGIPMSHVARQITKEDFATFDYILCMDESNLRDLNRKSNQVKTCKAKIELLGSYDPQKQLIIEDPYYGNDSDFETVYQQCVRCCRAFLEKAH
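Assay system: LMPTP-A phosphatase enzyme | Input: 0.625 nM enzyme | Also added: Fluorogenic phosphatase substrate OMFP at 400 µM final | Compound dosing: One test concentration per compound, 20 µM, with 3% DMSO overall | Schedule: 50 min enzyme reaction at room temperature, protected from light | Signal: Fluorescence intensity | Benchmarks: no-enzyme and uninhibited controls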
Scp1 inh – Scp-1 phosphatase inhibitors, primary screen, biochemical, colorimetric, uHTS. 0.88% of 340,000 active. Recombinant Scp1, phosphopeptide, malachite green phosphate absorbance. inhibition, % at 20 µM. Carboxy-terminal domain RNA polymerase II polypeptide A small phosphatase 1 (Homo …;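 active means inhibition above about 50% at 20 µM, limit read from the data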
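Material: truncated SCP-1 phosphatase (76-261aa) / Buffer or medium: 50 mM Tris acetate pH 5.5, 0.005% Tween-20, 10 mM MgCl2 / Compound dosing: one concentration, 20 µM, with 1.0% DMSO / Incubation: 45 min room-temperature reaction, 5 min colour, 30 min stabiliser / Detection: colorimetric free-phosphate detection, absorbance 630 nm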
DNMT1 inh – human DNMT1 methyltransferase inhibitors, primary screen, biochemical, molecular beacon, fluorescence, HinP1I cleavage, uHTS; inhibition (reported as % activation of signal), % at 10 µM; 0.83% of 360,000 active; AID 588458, 2011; in the data active means inhibition above about 50%
SUMO1 PPI mod – modulators of SUMO1 protein-protein interactions, primary screen, biochemical, uHTS; Small ubiquitin-related modifier 1 (Homo sapiens), P63165; SUMO1 binding to a labelled peptide, TR-FRET, 1 h; inhibition, % at 20 µM; 0.33% of 360,000 active; AID 602429, 2012; in the data active means inhibition above about 37%
STEP block – STEP phosphatase inhibitors, primary screen, biochemical, fluorescence intensity, uHTS. inhibition, % at 20 µM. recombinant STEP, OMFP fluorogenic substrate. Tyrosine-protein phosphatase non-receptor type 5 (Homo sapiens), P54829. 0.25% of 360,000 active;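 active means inhibition at 20 µM, scaled per plate between control wells, above about 37%, limit read from the data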
Target sequence (P54829 whole entry, looked up): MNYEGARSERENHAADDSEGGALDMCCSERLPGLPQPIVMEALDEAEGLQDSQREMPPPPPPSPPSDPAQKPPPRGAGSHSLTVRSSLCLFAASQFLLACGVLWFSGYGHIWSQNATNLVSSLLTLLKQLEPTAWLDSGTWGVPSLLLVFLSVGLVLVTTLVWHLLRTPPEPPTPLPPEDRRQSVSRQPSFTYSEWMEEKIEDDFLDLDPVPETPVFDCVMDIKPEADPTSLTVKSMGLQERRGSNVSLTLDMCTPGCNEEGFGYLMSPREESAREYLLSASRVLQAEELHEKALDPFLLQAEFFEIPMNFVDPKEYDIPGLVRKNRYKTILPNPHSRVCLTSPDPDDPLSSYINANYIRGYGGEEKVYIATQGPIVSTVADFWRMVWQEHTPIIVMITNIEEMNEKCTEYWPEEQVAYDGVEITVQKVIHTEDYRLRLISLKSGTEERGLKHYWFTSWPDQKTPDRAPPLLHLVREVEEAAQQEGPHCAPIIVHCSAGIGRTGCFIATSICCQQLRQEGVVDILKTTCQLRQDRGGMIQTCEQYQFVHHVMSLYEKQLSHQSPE
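System: isolated STEP enzyme; schedule: 20 min enzyme reaction at room temperature, protected from light; medium: Bis-Tris buffer pH 6.0, 2.5 mM DTT, 0.005% Tween 20; signal: fluorescence, 480/540 nm; dosing: single compound dose of 20 µM, 1% DMSO final; also added: OMFP substrate, 25 µM final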
DNMT1 interf DR – spectral interference with molecular beacon fluorescence, dose response, artefact control for DNMT1 inhibitor project, biochemical, fluorescent molecular beacon | shares compounds with DNMT1 inh | spectral interference counter-screen | IC50, µM | 200 tested, under 10 active | AID 602382, 2012; call rule not given here
DNMT1 inh conf – DNMT1 methyltransferase inhibitor retest, confirmation, biochemical, molecular beacon, fluorescence, single concentration; AID 602385, 2012; shares compounds with DNMT1 inh; inhibition, % at 10 µM; 8% of 2,300 active; DNMT1 molecular beacon HinP1I cleavage;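 active means average inhibition of at least 30% in the single-concentration confirmation test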
Beacon interf – shows spectral interference in the DNMT1 beacon assay; activation (fluorescence interference), % at 10 µM; shares compounds with DNMT1 inh; DNMT1 molecular beacon spectral interference counterscreen, fluorescence 485/520; 1% of 2,300 active; AID 602387;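 active means activation of at least 30% at 10 µM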;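 further: DNMT1 catalytic domain with a HinP1I cleavage step and a FAM/dabcyl DNA beacon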
Hits are given with their value; ! = not active in a repeat.

Results for O=C(O)c1cccc(S(=O)(=O)NCc2cccs2)c1 ?
LMPTP inh: inactive; Scp1 inh: inactive; DNMT1 inh: inactive; SUMO1 PPI mod: inactive; STEP block: inactive

How did COc1ccc(Br)cc1/C=N/n1nnnc1N do in these assays?
LMPTP inh: inactive; Scp1 inh: inactive; DNMT1 inh: 53; SUMO1 PPI mod: inactive; STEP block: inactive; DNMT1 inh conf: inactive; Beacon interf: inactive

Results for COc1cc(C#Cc2c(C=O)n(C)c3ccccc23)cc(OC)c1 ?
LMPTP inh: inactive; Scp1 inh: inactive; DNMT1 inh: inactive; SUMO1 PPI mod: inactive; STEP block: inactive

How did CSc1nnc(C)c(=O)n1COC(=O)COc1ccc(Cl)cc1 do in these assays?
LMPTP inh: inactive; Scp1 inh: inactive; DNMT1 inh: 109.7; SUMO1 PPI mod: inactive; STEP block: inactive; DNMT1 inh conf: inactive; Beacon interf: inactive

Results for Cc1cc(C)c2c(N)c3ccccc3nc2n1 ?
LMPTP inh: inactive; Scp1 inh: inactive; DNMT1 inh: 67; SUMO1 PPI mod: inactive; STEP block: inactive; DNMT1 inh conf: inactive; Beacon interf: inactive

Results for O=[N+]([O-])c1cc(/C=N/n2c(-c3ccncc3)n[nH]c2=S)ccc1Cl ?
LMPTP inh: inactive; Scp1 inh: inactive; DNMT1 inh: 55; SUMO1 PPI mod: inactive; STEP block: inactive; DNMT1 inh conf: inactive; Beacon interf: inactive

Results for N#C/C(=C/c1ccc(-c2ccc([N+](=O)[O-])cc2)o1)C(=O)Nc1nc(-c2cccs2)cs1 ?
LMPTP inh: inactive; Scp1 inh: inactive; DNMT1 inh: 87.3; SUMO1 PPI mod: inactive; STEP block: inactive; DNMT1 inh conf: inactive; Beacon interf: inactive

What do the screens show for `CCCCNc1cccc2c1S(=O)(=O)N(CCCC)CC(COCc1ccccc1)O2` (configuration not stated)?
LMPTP inh: inactive; Scp1 inh: inactive; DNMT1 inh: inactive; SUMO1 PPI mod: inactive; STEP block: inactive

What do the screens show for `Cc1cc(/C=C2\SC(=S)NC2=O)c(C)n1C`?
LMPTP inh: inactive; Scp1 inh: inactive; DNMT1 inh: 91.9; SUMO1 PPI mod: 42.7; STEP block: inactive; DNMT1 inh conf: inactive; Beacon interf: inactive

What do the screens show for `CCOC(=O)C1CCN(C(=O)COC(=O)CNS(=O)(=O)c2ccc(SC)c([N+](=O)[O-])c2)CC1`?
LMPTP inh: inactive; Scp1 inh: inactive; DNMT1 inh: inactive; SUMO1 PPI mod: inactive; STEP block: inactive

Results for CNS(=O)(=O)c1ccc(NC(=O)c2cnn3c(C(F)F)cc(-c4ccccc4)nc23)cc1 ?
LMPTP inh: inactive; Scp1 inh: inactive; DNMT1 inh: 53; SUMO1 PPI mod: inactive; STEP block: inactive; DNMT1 inh conf: inactive; Beacon interf: inactive

Results for Cc1ccc(NC(=O)CN(C)S(=O)(=O)c2ccc3c(c2)n(C)c(=O)c(=O)n3C)c(C)c1 ?
LMPTP inh: inactive; Scp1 inh: inactive; DNMT1 inh: inactive; SUMO1 PPI mod: inactive; STEP block: inactive

Results for Oc1ccc(Br)cc1/C=N/n1c(-c2ccccc2)n[nH]c1=S ?
LMPTP inh: inactive; Scp1 inh: inactive; DNMT1 inh: 82; SUMO1 PPI mod: inactive; STEP block: inactive; DNMT1 inh conf: inactive; Beacon interf: inactive

Results for CCn1c(COc2ccc3ccccc3c2C)nnc1SCC(=O)Nc1cccc(C(=O)O)c1 ?
LMPTP inh: inactive; Scp1 inh: inactive; DNMT1 inh: inactive; SUMO1 PPI mod: inactive; STEP block: inactive

How did CCC(=O)N1N=C(c2c(-c3ccccc3)c3cc(Cl)ccc3[nH]c2=O)CC1c1ccco1 (configuration not stated) do in these assays?
LMPTP inh: inactive; Scp1 inh: inactive; DNMT1 inh: 52.0; SUMO1 PPI mod: inactive; STEP block: inactive; DNMT1 inh conf: inactive; Beacon interf: inactive

Results for CC(=O)Nc1ccccc1NC(=O)C/C(C)=N/NC(=O)c1ccncc1 ?
LMPTP inh: inactive; Scp1 inh: inactive; DNMT1 inh: inactive; SUMO1 PPI mod: inactive; STEP block: inactive

What do the screens show for `O=C(c1ccc2[nH]c3c(c2c1)CCCC3)N1CCN(c2ccc(F)cc2)CC1`?
LMPTP inh: inactive; Scp1 inh: inactive; DNMT1 inh: 59.4; SUMO1 PPI mod: inactive; STEP block: inactive; DNMT1 inh conf: inactive; Beacon interf: inactive

What do the screens show for `CC(C)OC(=O)N(C)C[C@H]1OCc2cn(nn2)CCCC(=O)N([C@H](C)CO)C[C@@H]1C`?
LMPTP inh: inactive; DNMT1 inh: inactive; SUMO1 PPI mod: inactive; STEP block: inactive

What do the screens show for `O=C(Nc1ccc2oc(=O)ccc2c1)c1ccc(-c2cccc(Cl)c2)o1`?
LMPTP inh: inactive; Scp1 inh: inactive; DNMT1 inh: 90.6; SUMO1 PPI mod: inactive; STEP block: inactive; DNMT1 inh conf: inactive; Beacon interf: inactive

Results for CS/C(=N\S(=O)(=O)c1cccs1)Nc1ccc(N2CCOCC2)cc1 ?
LMPTP inh: inactive; Scp1 inh: inactive; DNMT1 inh: 83!; SUMO1 PPI mod: inactive; STEP block: inactive; DNMT1 inh conf: inactive; Beacon interf: inactive

Results for CCCCn1c(-c2ccc(Cl)c(Cl)c2)nc2cc3[nH]c(=O)c(C(C)C)nc3cc21 ?
LMPTP inh: inactive; Scp1 inh: inactive; DNMT1 inh: 53.2; SUMO1 PPI mod: inactive; STEP block: inactive; DNMT1 inh conf: inactive; Beacon interf: inactive

How did CC1(OC(=O)C2CCCC2)C(=O)C=C2C=C(c3ccsc3)N(Cc3ccco3)C=C2C1=O (configuration not stated) do in these assays?
LMPTP inh: inactive; Scp1 inh: inactive; DNMT1 inh: 62.1; SUMO1 PPI mod: inactive; STEP block: inactive; DNMT1 inh conf: inactive; Beacon interf: inactive

What do the screens show for `N/C(=N\NC(=O)c1ccc(F)cc1)c1cc2ccccc2oc1=O`?
LMPTP inh: inactive; Scp1 inh: inactive; DNMT1 inh: inactive; SUMO1 PPI mod: inactive; STEP block: inactive

How did Cc1cc(Cn2nc(-c3ccccc3C)cc2C(=O)O)on1 do in these assays?
LMPTP inh: inactive; Scp1 inh: inactive; DNMT1 inh: inactive; SUMO1 PPI mod: inactive; STEP block: inactive
